The text below walks through data of ChEMBL document CHEMBL4190262, “Tuning of β-glucosidase and α-galactosidase inhibition by generation and in situ screening of a library of pyrrolidine-triazole hybrid molecules” (Eur J Med Chem, 2017).

The target of assay [1] is T1, Alpha-mannosidase (Canavalia ensiformis) (UniProt C0HJB3).
T1 sequence (whole entry): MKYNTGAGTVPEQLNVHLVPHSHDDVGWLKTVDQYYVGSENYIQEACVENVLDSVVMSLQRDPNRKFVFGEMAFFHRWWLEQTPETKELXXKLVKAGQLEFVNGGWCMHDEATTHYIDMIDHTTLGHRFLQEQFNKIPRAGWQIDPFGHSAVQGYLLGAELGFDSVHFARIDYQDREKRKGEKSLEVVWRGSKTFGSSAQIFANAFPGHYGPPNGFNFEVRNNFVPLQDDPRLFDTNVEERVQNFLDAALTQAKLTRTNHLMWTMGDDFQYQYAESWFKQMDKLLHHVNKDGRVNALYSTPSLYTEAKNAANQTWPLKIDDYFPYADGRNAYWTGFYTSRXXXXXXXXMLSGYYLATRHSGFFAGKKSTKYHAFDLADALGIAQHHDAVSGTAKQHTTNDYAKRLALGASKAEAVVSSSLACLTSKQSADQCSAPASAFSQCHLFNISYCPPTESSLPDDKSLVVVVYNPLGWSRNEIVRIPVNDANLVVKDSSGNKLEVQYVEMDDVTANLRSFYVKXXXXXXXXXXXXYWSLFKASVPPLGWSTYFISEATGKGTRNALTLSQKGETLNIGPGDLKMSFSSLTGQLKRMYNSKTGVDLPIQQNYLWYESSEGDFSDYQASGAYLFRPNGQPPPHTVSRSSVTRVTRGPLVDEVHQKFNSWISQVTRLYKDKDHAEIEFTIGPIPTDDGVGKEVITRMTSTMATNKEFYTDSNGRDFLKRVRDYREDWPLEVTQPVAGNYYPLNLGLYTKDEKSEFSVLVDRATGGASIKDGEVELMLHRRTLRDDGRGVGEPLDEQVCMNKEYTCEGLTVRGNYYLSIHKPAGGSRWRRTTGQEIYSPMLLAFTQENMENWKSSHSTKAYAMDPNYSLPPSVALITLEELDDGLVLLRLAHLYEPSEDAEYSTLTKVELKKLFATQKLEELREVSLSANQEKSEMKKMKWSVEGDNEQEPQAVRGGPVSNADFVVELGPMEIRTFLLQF
Kind of assay: Inhibition of jack bean alpha-mannosidase at 1 mM using p-nitrophenyl glycopyranoside preincubated for 5 mins followed by substrate addition measured after 20 mins by visible absorption spectroscopic method relative to control. The procedure, abridged: (§1)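 Test compound at 1 mM in well. Mix: 0.01–0.5 units/mL enzyme plus 10 mM p-nitrophenyl glycopyranoside (aqueous solution), buffered to the enzyme's optimal pH. Enzyme and inhibitor preincubated 5 min at rt. Substrate then added and incubated 20 min at 37 °C. Stopped with sodium borate (pH 9.8). p-Nitrophenolate read at 405 nm. Duplicates averaged.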

In assay [2] the target is Beta-galactosidase (Escherichia coli) (UniProt Q8VNN2). The assay can be described thus: Inhibition of Escherichia coli beta-galactosidase at 1 mM using p-nitrophenyl glycopyranoside preincubated for 5 mins followed by substrate addition measured after 20 mins by visible absorption spectroscopic method relative to control. In outline: as §1
Beta-galactosidase (Escherichia coli), sequence (Q8VNN2 whole entry, looked up): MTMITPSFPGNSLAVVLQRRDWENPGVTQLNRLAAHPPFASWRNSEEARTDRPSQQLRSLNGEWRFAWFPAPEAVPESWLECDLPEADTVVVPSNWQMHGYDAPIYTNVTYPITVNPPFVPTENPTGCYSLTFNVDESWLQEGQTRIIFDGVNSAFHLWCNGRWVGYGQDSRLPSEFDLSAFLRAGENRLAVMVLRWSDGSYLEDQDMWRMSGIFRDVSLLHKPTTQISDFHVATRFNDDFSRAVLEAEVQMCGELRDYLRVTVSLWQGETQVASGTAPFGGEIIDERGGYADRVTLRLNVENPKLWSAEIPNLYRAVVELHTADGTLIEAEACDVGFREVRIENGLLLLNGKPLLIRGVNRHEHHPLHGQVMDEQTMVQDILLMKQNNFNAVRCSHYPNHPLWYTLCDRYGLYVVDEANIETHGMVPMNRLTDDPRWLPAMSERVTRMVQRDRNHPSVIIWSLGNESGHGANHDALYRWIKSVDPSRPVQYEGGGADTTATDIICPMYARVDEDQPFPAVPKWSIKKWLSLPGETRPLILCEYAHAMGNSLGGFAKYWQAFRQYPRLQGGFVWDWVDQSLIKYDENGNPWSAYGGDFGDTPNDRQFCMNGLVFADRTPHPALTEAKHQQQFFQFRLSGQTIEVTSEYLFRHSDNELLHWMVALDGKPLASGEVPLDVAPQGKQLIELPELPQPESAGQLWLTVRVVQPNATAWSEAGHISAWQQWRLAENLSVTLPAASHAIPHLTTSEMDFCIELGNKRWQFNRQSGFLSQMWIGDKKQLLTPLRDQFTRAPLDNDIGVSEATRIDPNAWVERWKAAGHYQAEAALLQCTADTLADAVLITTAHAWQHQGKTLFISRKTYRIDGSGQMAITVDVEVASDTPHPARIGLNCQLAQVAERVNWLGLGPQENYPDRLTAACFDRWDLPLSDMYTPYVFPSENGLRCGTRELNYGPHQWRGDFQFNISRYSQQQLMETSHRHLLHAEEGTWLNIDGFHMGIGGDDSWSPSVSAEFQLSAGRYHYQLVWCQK
The species named for another assay is Bos taurus. Kind of assay: Inhibition of bovine kidney alpha-L-fucosidase at 1 mM using p-nitrophenyl glycopyranoside preincubated for 5 mins followed by substrate addition measured after 20 mins by visible absorption spectroscopic method relative to control. The procedure, abridged: as §1
The next assay concerns Saccharomyces cerevisiae. The assay can be described thus: Inhibition of yeast alpha glucosidase at 1 mM using p-nitrophenyl glycopyranoside preincubated for 5 mins followed by substrate addition measured after 20 mins by visible absorption spectroscopic method relative to control. In outline:
as §1

For a further assay, the system named is Aspergillus niger. Kind of assay: Inhibition of Aspergillus niger amyloglucosidase at 1 mM using p-nitrophenyl glycopyranoside preincubated for 5 mins followed by substrate addition measured after 20 mins by visible absorption spectroscopic method relative to control. In outline: as §1
For the next assay, the system named is Oryza sativa. The assay can be described thus: Inhibition of rice alpha-glucosidase at 1 mM using p-nitrophenyl glycopyranoside preincubated for 5 mins followed by substrate addition measured after 20 mins by visible absorption spectroscopic method relative to control. In outline: as §1
In another assay the target is T2, Beta-galactosidase (Bos taurus, UniProt Q58D55).
T2 sequence (Q58D55 whole entry): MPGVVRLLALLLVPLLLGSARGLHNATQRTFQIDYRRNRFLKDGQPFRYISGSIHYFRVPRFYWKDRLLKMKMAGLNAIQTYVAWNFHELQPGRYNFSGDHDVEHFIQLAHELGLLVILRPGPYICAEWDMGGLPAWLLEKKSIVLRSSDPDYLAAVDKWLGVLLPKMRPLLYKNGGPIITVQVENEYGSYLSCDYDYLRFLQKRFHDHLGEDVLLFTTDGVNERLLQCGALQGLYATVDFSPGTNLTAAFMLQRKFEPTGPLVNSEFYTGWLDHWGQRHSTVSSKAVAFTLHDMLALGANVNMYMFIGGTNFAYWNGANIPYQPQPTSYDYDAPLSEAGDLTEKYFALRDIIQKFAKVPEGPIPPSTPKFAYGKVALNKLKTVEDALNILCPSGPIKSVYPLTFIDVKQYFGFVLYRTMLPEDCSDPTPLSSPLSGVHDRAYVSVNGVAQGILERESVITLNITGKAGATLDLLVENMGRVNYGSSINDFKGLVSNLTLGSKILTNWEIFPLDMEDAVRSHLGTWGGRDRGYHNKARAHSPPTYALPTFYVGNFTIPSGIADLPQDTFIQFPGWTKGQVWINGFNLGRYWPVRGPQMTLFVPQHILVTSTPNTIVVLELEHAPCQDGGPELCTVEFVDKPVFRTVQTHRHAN
The assay can be described thus: Inhibition of bovine liver beta-galactosidase using p-nitrophenyl glycopyranoside preincubated for 5 mins followed by substrate addition measured after 20 mins by visible absorption spectroscopic method. The procedure, abridged: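 IC50 determined only for compounds giving ≥80% inhibition at 1 mM, read from plots of % inhibition versus inhibitor concentration. p-Nitrophenyl glycopyranoside substrate (10 mM solution) at the enzyme's optimal pH, with 0.01–0.5 units/mL enzyme. 5 min rt preincubation with enzyme, then 20 min at 37 °C. Borate stop (pH 9.8), absorbance at 405 nm. Duplicates averaged.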

In another assay the test system is Prunus dulcis. The assay can be described thus: Inhibition of almond beta-glucosidase at 1 mM using p-nitrophenyl glycopyranoside preincubated for 5 mins followed by substrate addition measured after 20 mins by visible absorption spectroscopic method relative to control. The procedure, abridged: as §1

Activity calls are given as the source filed them. The calls are words filed in the database; no cut-off is given here. Some results are limits rather than exact numbers.

One may read the inhibition as how much of the control response was suppressed. For orientation: IC50 means the concentration that inhibits the measured activity by half. A lower IC50 goes with greater potency in that assay. Take `O[C@@H]1[C@H](O)CN[C@H]1Cn1cc(-c2ccccc2)nn1`: the inhibition entry (in assay [1]; in assay [2]; in the assay on Saccharomyces cerevisiae; in the assay on Oryza sativa) was “inactive” throughout. In addition, the inhibition amounted to 40% in the assay filed under Bos taurus, 38% in the assay with Aspergillus niger and 97% with Prunus dulcis. The molecule also had an IC50 on Beta-galactosidase of 458 µM.

In the case of `O[C@@H]1[C@H](O)CN[C@@H]1Cn1cc(-c2ccccc2)nn1`, the inhibition entry (in assay [1]; in assay [2]; in the assay on Saccharomyces cerevisiae; in the assay on Aspergillus niger; with Oryza sativa) was “inactive” each time. Also, the results for the inhibition in the assay filed under Bos taurus and in the assay with Prunus dulcis were 17% and less than 53%, respectively. The same molecule came in with an IC50 at Beta-galactosidase of 173 µM.
